WT yeast gro inh – growth inhibition of WT yeast, mitochondrial fusion screen. inhibition, % at 10 µM. AID 1362. mitochondrial fusion phenotypic screen, WT strain. 190,000 tested, 2.1% active; in the data active = inhibition above about 58%; tested in S. cerevisiae
PMI act – increases human mannose-6-phosphate isomerase activity; P34949; purified human PMI, coupled resazurin fluorescence, 20 min; active compounds read high; 1 = vehicle control, 0 substrate-free wells; activation factor at 20 µM; 190,000 tested, 0.005% active;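 active = activation factor of 2 or more at 20 µM, relative to plate controls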
m-calpain inh – calpain II (pig) inhibition | purified calpain II, fluorogenic peptide substrate, 30 min | AID 1236 | 220,000 tested, 0.37% active | inhibition, % at 16 µM;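 active = inhibition above about 50%, limit read from the data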
Rad51 HR inh – blocks human Rad51 in homologous recombination; hRad51 DNA strand exchange, fluorescence dequenching; AID 1385; 200,000 tested, 0.085% active; inhibition, % at 10 µM;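 active = inhibition above 40% at the single screening dose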;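 note: 0% = DMSO control wells and 100% = blanks with heterologous ssDNA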
Target sequence (Q06609 whole entry, looked up): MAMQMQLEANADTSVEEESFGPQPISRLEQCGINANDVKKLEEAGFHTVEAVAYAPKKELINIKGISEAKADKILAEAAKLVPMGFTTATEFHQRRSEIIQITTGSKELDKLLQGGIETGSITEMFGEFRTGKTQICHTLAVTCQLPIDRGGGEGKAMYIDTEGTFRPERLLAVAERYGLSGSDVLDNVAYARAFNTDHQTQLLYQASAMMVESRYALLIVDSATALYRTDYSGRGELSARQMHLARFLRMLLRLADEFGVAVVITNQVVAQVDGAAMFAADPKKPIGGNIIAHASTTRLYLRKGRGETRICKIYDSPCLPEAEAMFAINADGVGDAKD
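Test system: preformed human Rad51 ssDNA filaments; also added: Donor/quencher-labelled 47-bp dsDNA substrate; doses: 10 µM final, single point; times: 37 °C 15-min filament assembly, 30-min compound preincubation, 15-min exchange; detection: FRET fluorescence dequenching, excitation 485 nm, emission 520 nm; read-out basis: Fluorescence-based percent inhibition, control- and blank-normalised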
PMI act satM6P – activators of human phosphomannose isomerase at near-saturating mannose 6-phosphate | P34949 | coupled PMI enzyme assay, resazurin fluorescence, 20 min; active compounds read high; 1 = untreated enzyme, 0 = substrate-free blank | AID 1216 | activation factor at 20 µM | 190,000 tested, 0.34% active;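 active = activation factor of 2 or more at 20 µM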
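Test system: human phosphomannose isomerase with PGI, G6PDH, diaphorase coupling enzymes / Doses: 20 µM compound, 1% DMSO / Times: enzyme reaction with compound 20 min at room temperature / Measured by: Diaphorase-driven resazurin-to-resorufin fluorescence, excitation 544, emission 590 nm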
L major viab – Leishmania major promastigote growth inhibition; inhibition, % at 10 µM; Leishmania major promastigotes, resazurin fluorescence viability; 200,000 tested, 9% active; in the data active = inhibition above about 50%;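 note: promastigotes grown with compound for 44 hours at 28 °C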
The depositor's hits bear a star; i = inactive; x = no result given. This is a sample that favours compounds with a hit; in the whole collection about 9.8% have one here.

SMILES	WT yeast gro inh	PMI act	m-calpain inh	Rad51 HR inh	PMI act satM6P	L major viab
COc1ccc(C(=NNc2ccccc2C(=O)O)c2ccc(OC)cc2)cc1	82*	1	-7	x	0.8	-7
O=C(CN1CCN(CCN2C(=O)c3cccc4cccc(c34)C2=O)CC1)c1ccc(Cl)cc1	10	1.7	-20	5	2.6*	87*
NC(=O)c1ncc(C(F)(F)F)cc1Oc1cccnc1	-6	0.9	-14	3	1	-5
CCCC(=O)Nc1ccc(Nc2ccccc2)cc1	13	1	21	-1	0.9	64*
Cc1nc2ncnn2c(C)c1Cc1cccc(C(F)(F)F)c1	12	1	13	-25	1	-1
CC1CC(C)(C)NC(=S)N1CCCC(=O)N1CCN(c2ccc(F)cc2)CC1 (stereo not drawn)	5	1	-2	1	1	82*
O=C(COc1ccccc1)NCC(=O)N/N=C/c1ccc(O)cc1O	x	x	-22	4	x	x
O=C(Nc1cccc(-c2cn3cccnc3n2)c1)c1ccc2c(c1)OCO2	x	1	-446	0	1	98*
O=C(/C(=C\c1ccccc1)c1nc2ccccc2[nH]1)c1ccc(Cl)cc1	50	0.9	-83	-2	1	100*
CCN(CC)C(=O)CSc1nc2c(sc(=S)n2CC)c(=O)n1-c1ccccc1	-1	1.1	-30	-10	1.1	59*
CCC(=O)NC(c1cccs1)c1cc(Cl)c2cccnc2c1O (stereo not drawn)	-5	x	29	x	x	98*
CCOC(=O)C1=c2/c(=C/c3ccccc3OC)c(N)c(C#N)n2C(=O)C(c2ccccc2OC)S1 (stereo not drawn)	10	1	30	x	1	-1
CCCOc1ccc(Cc2c(Cl)nc(SC)nc2N(C)C)cc1	64*	0.9	-9	7	1	8
CC(C)(C)NC(=O)CSc1nc2ccc(NC(=O)CSc3nnnn3Cc3ccccc3)cc2s1	44	0.9	-10	6	0.9	11
CCC1(C)Cc2ccccc2-c2nc(NCCO)n(-c3ccccc3)c(=O)c21 (stereo not drawn)	4	0.9	i	0	0.9	6
COc1ccccc1NS(=O)(=O)c1cc(NC(=O)Nc2ccc(Cl)cc2Cl)ccc1N1CCCCC1	14	1	-33	0	1	99*
COc1ccc(C(C[N+](=O)[O-])c2c(-c3ccccc3)cc3ccccn23)cc1 (stereo not drawn)	13	1.2	-102	x	1.5	100*
O=C(CSc1nnc2n1CCCN2C(=S)Nc1ccc(Cl)cc1)c1ccccc1	65*	1.1	13	0	1	2
CC(=O)NCCOC(=O)Nc1sc(=S)n(C)c1C	-9	1	-12	-2	1.1	-10
COC(=O)c1ccc(OCC(O)CN2CCC(C)CC2)cc1 (stereo not drawn)	-12	0.9	-42	3	0.8	-1
Nn1c(SCC(=O)N2CCOCC2)nnc1C1CC1	-12	1.1	-28	-4	1.1	-7
CCc1cc2c(=O)c(-c3cnn(-c4ccccc4)c3)c(C)oc2cc1OCC(=O)Nc1ccc(F)c(F)c1	18	1	-9	6	1	53*
COc1ccc(CNC[C@@H](CCCCN(C)Cc2ccc(OC)cc2)N2C[C@H](c3ccccc3)N(CCc3ccc(Cl)c(Cl)c3)C(=O)C2=O)cc1	16	1.1	36	-7	1	100*
Cc1ccc(CNS(=O)(=O)c2ccc3c(c2)CCN3C(=O)CCCC(=O)O)cc1	9	1.1	-15	x	1	-6
COC(=O)Nc1ccc2c(c1)N(C(=O)CCN1CCN3CCCC3C1)c1ccccc1S2 (stereo not drawn)	14	1.1	-1	3	1.1	71*
SMILES	WT yeast gro inh	PMI act	m-calpain inh	Rad51 HR inh	PMI act satM6P	L major viab
C/C(=N\NC(=O)c1ccc(C)cc1C)c1ccc(-n2ccnc2)cc1	-13	0.9	-4	-8	0.9	79*
Cc1ccc(S(=O)(=O)N2CCN(C(C)CC(=O)O)CC2)cc1 (stereo not drawn)	-1	1	-22	16	1	0
O=[N+]([O-])c1ccc(C2CCCC/C2=N/OCc2ccccc2F)c([N+](=O)[O-])c1 (stereo not drawn)	26	0.9	7	-3	1	19
O=C(CSc1nnc(-c2cccnc2)n1Cc1ccccc1)NCc1ccccc1	-6	1.1	16	-7	1.1	-4
CC(C)CCNC(=O)C(=O)Nc1ccccc1	5	1	-16	-34	1.1	-3
CN(C)CCCCOc1ccc(Br)cc1Cl	11	0.9	7	-3	0.9	96*
Brc1ccccc1OCCCN1CCCCCC1	8	0.9	-15	x	1	90*
O=C(NCc1ccco1)c1cccc(NS(=O)(=O)c2ccccc2F)c1	-20	0.9	1	-5	1	-5
COc1cc(OC)c(-c2noc(C(=O)OC(C)(C)C)c2C(=O)OC(C)(C)C)c(OC)c1	-11	1	8	7	0.8	-2
Cc1[nH]c2ccccc2c1/C=N/Nc1nncn1N	-6	1.2	-19	26	0.7	10
Cc1nc(NC(=O)CC(C)C)sc1-c1csc(Nc2ccc(Cl)cc2Cl)n1	0	0.6	-17	7	0.7	8
Cc1cccc(OCc2nnc(SCC(=O)N3CC(=O)Nc4ccccc43)o2)c1	2	1	-9	x	1	0
Cc1noc2ncnc(Oc3ccccc3Cl)c12	-24	1	-20	2	1	-8
COC(=O)c1ccccc1NCCO	x	x	-320	x	x	x
O=C(Nc1cccc([N+](=O)[O-])c1)C12CC3CC(C1)CC(n1cnc([N+](=O)[O-])n1)(C3)C2	3	0.9	25	2	0.9	76*
OCC1(CCOc2ccccc2)CCN(Cc2ccc3c(c2)OCCO3)CC1	11	1.1	4	3	1.1	92*
CN1CCN(Cc2ccc(OCc3ccccc3)cc2)CC1	10	1	-5	1	1.1	95*
CC(C)NC(=O)c1ccc(-n2nc(C(F)(F)F)c3c2CCCC3)cc1	-9	1	0	-1	1	-4
O=C(/C=C/c1cccc([N+](=O)[O-])c1)c1cccs1	10	1.1	-1	9	1.1	89*
O=C(Nc1ccccn1)c1cc(-c2cccc(Cl)c2)nc2ccccc12	65*	1	16	-8	1	16
O=C(Nc1cccc2ncccc12)c1ccc(OCc2ccccc2)cc1	-3	1	-36	9	1	-8
